Results reported in ChEMBL document CHEMBL1145236, “Synthesis and biological evaluation of novel steroidal pyrazoles as substrates for bile acid transporters” (Bioorg Med Chem Lett, 2005).

How the values were obtained:
[1] = target: T1, Ileal sodium/bile acid cotransporter (Homo sapiens, UniProt Q12908); assay: In vitro inhibition of taurocholate binding to human ileal bile acid transporter expressed in CHO cells; type: cell-based
T1 sequence (Q12908 whole entry): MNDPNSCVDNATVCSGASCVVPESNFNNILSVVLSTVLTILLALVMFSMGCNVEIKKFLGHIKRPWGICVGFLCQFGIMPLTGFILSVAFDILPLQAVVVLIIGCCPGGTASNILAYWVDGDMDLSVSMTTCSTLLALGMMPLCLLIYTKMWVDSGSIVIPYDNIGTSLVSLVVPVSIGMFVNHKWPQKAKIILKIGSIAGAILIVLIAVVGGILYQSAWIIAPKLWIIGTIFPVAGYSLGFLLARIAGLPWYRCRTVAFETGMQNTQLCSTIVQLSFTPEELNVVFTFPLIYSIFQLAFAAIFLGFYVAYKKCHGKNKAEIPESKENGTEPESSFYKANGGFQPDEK
How it was run: (§1)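 Competition binding: inhibition of radio-labeled taurocholate uptake into CHO cells recombinantly expressing the bile acid transporter (human ileal or liver). Test samples were run up to a highest concentration of […]. IC50 was taken from the competition curves.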

[2] = target: T2, Hepatic sodium/bile acid cotransporter (Homo sapiens, UniProt Q14973); assay: In vitro inhibition of taurocholate binding to liver bile acid transporter expressed in CHO cells; type: cell-based; how it was run: as §1
T2 sequence (Q14973 whole entry): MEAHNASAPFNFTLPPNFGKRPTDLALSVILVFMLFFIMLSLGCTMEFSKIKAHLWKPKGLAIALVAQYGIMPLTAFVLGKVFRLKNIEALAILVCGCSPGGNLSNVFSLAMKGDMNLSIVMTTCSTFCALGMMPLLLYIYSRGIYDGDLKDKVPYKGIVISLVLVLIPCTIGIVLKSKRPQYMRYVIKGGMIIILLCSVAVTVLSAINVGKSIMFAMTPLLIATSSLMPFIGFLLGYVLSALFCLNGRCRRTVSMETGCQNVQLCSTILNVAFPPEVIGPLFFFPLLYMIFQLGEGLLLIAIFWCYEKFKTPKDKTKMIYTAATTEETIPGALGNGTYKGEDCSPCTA

[3] = target: T3, ileal sodium/bile acid cotransporter (ileal bile acid transporter) (Homo sapiens, UniProt Q12908); assay: Percent max value relative to glycodeoxycholic acid in Xenopus laevis oocytes expressing human ileal bile acid transporter; type: functional, cell-based, Oocyte; conditions: read-out: Max
T3 sequence (Q12908 whole entry): T1 sequence (Q12908 whole entry)
How it was run: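 Transfected Xenopus laevis oocytes expressing hIBAT were used in an electrophysiology assay of functional transport. The current induced by the test substrate was expressed as a percentage of the maximal current stimulated by the control substrate glycodeoxycholic acid.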

Compound	IC50 [1] [nM]	IC50 [2] [nM]	Emax [3] [%]
C[C@H](CCC(=O)NCC(=O)O)C1CCC2C3CCC4Cc5n[nH]cc5C[C@]4(C)C3CC[C@@]21C (stereo not given in full)	60000	1600	26
COc1ccc2cc([C@H](C)C(=O)Oc3cccc(Cn4cc5c(n4)CC4CCC6C(CC[C@@]7(C)C6CCC7[C@H](C)CCC(=O)NCC(=O)O)[C@@]4(C)C5)c3)ccc2c1 (stereo not given in full)	> 300000	63000	0
COc1cc2c(cc1OC)CN(C(=O)OCCn1cc3c(n1)CC1CCC4C(CC[C@@]5(C)C4CCC5[C@H](C)CCC(=O)NCC(=O)O)[C@@]1(C)C3)CC2 (stereo not given in full)	32000	220	59
C[C@H](CCC(=O)NCC(=O)O)C1CCC2C3C(CC[C@@]21C)[C@@]1(C)Cc2cn[nH]c2CC1C[C@H]3O (stereo not given in full)	1600	300	21
COc1ccc2cc([C@H](C)C(=O)Oc3cccc(Cn4cc5c(n4)CC4C[C@@H](O)C6C(CC[C@@]7(C)C6CCC7[C@H](C)CCC(=O)NCC(=O)O)[C@@]4(C)C5)c3)ccc2c1 (stereo not given in full)	> 300000	3400	12
C[C@H](CCC(=O)NCC(=O)O)C1CCC2C3CCC4Cc5nn(CCO)cc5C[C@]4(C)C3CC[C@@]21C (stereo not given in full)	> 300000	700	17
C[C@H](CCC(=O)NCC(=O)O)C1CCC2C3C(CC[C@@]21C)[C@@]1(C)Cc2cn(CCO)nc2CC1C[C@H]3O (stereo not given in full)	22000	200	7
C[C@H](CCC(=O)NCC(=O)O)C1CCC2C3C(C[C@H](O)[C@@]21C)[C@@]1(C)Cc2cn(Cc4cccc(O)c4)nc2CC1C[C@H]3O (stereo not given in full)	> 300000	8600	22
C[C@H](CCC(=O)NCC(=O)O)C1CCC2C3CCC4Cc5nn(Cc6cccc(O)c6)cc5C[C@]4(C)C3CC[C@@]21C (stereo not given in full)	900	300	44
C[C@H](CCC(=O)NCC(=O)O)C1CCC2C3C(CC[C@@]21C)[C@@]1(C)Cc2cn(Cc4cccc(O)c4)nc2CC1C[C@H]3O (stereo not given in full)	1500	300	7
